Experimental data gathered from unrelated publications.
Each line is one published result; the experiments were not run side by side.
MET: Hepatocyte growth factor receptor (MET, Homo sapiens, UniProt P08581)
MET Y1235D: Hepatocyte growth factor receptor (MET, Homo sapiens, UniProt P08581, Y1235D)

| SMILES | target | assay | conditions | quantity | value |
| --- | --- | --- | --- | --- | --- |
| Cc1ccc(NC(=O)c2ccnc(C(F)(F)F)c2)cc1-c1cc(OCCO)nc(N2CCOCC2)c1 | MET | binding | 1 µM | remaining binding | 100% |
| C1=C/COCc2cc(ccc2OCCN2CCCC2)Nc2nccc(n2)-c2cccc(c2)COC/1 | MET Y1235D | binding | 0.1 µM | remaining binding | 100% |
| Cc1cc(O)c(-c2ccc([C@@H](C)CN(C)C)cc2)c2c1[nH]c(=O)c1sccc12 | MET | cell-free assay, inhibitor | 0.1 µM | inhibition | -0.782% |
| C#Cc1cnc(Nc2ccnc(CO)c2)nc1Nc1ccccc1S(C)(=O)=NC#N (centres unmarked) | MET | cell-free assay | 1 µM | remaining signal | 83% |
| CC#CC(=O)N1CCC[C@H]1c1nc(-c2ccc(C(=O)Nc3ccccn3)cc2)c2c(N)nccn12 | MET | enzyme activity, inhibitor | 1 µM | inhibition | 17% |
| COc1ccc2oc(-c3ccc4nc(N)oc4c3)c/c(=N\c3ccccc3NC(=O)CCN)c2c1 | MET | binding | 1 µM | remaining binding | 106% |
| CCCCC(=O)Nc1ccc(-c2ccc3ncn(CCC)c(=O)c3c2)cn1 | MET | binding, competition with immobilised ligand | 0.5 µM | remaining binding | 96% |
| N#Cc1ccc(NC(=O)Nc2ccccc2)cc1 | MET | cell-free assay, competition with immobilised ligand | 25 µM | remaining binding | 100% |
| CN1CCN(C(=O)c2ccc(NC(=O)Nc3ccc(N(C)c4ccnc(Nc5ccc(CS(C)(=O)=O)cc5)n4)cc3)cc2)CC1 | MET Y1235D | binding | 1 µM | remaining binding | 4.4% |
| CC(C)S(=O)(=O)c1ccc2nccc(Nc3ccc4sc(C5CCCC5)nc4c3)c2c1 | MET | enzyme activity, inhibitor | 1 µM | activity vs control | 119% |
| COc1ccc2[nH]c3c4[nH]c5ccc(OC)cc5c4c4c(c3c2c1)C(=O)NC4=O | Hepatocyte growth factor receptor (MET, Homo sapiens, UniProt P08581, M1250T) | binding | 1 µM | remaining binding | 88% |
| O=C1C=C(Nc2ccc(OCc3cn(Cc4ccccc4)nn3)cc2)C(=O)c2ccccc21 | MET | enzyme activity, inhibitor, radiometric | 10 µM | inhibition | 18% |
| C=CC(=O)N1CCC([C@@H]2CCNc3c(C(N)=O)c(-c4ccc(Oc5ccccc5)cc4)nn32)CC1 | MET | cell-free assay | 1 µM | inhibition | 7% |
| C[C@H]1CC[C@H](n2c3cnccc3c3cnc(Nc4ccc5c(n4)CCN(C(=O)CO)C5)nc32)CC1 | MET Y1235D | cell-free assay | 1 µM | remaining signal | 100% |
